In the library only some 1.5% were active in any assay of this set; here they are far more common.
RAD52 anneal inh – RAD52 (human) annealing inhibition. AID 651710. 0.46% of 360,000 active. recombinant RAD52 DNA annealing, FRET fluorescence. P43351. inhibition, % at 18.7 µM;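 active = every replicate showing at least 50% inhibition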
dFosB activator – activators of mouse delta FosB homodimer; activation, % at 25 µM; purified delta FosB, TAMRA-CDK5 oligo fluorescence polarization; percent of positive-control signal above neutral wells; P13346; 0.99% of 340,000 active;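 active = mean activation above about 17%, with every replicate also reaching it, limit read from the data, passing the limit was not always enough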
Target sequence (P13346 whole entry, looked up): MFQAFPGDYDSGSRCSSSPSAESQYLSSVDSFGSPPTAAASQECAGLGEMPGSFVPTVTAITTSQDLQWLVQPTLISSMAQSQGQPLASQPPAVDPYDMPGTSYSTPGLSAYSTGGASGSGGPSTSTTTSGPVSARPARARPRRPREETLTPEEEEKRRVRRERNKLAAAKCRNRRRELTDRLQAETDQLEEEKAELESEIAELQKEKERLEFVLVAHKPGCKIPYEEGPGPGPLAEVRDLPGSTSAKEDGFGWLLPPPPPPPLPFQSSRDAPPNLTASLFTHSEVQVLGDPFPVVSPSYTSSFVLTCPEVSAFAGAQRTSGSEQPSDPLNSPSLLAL
RAD54 inh – blocks human RAD54 Holliday junction branch migration. AID 602329. 0.14% of 360,000 active. Q92698. inhibition, % at 10.4 µM. FAM/BHQ fluorescence;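 active = mean normalized replicate activity at least 40 and at least half of replicates scoring 40 or more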;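 also: 0% = median of neutral control wells and 100% = median of positive control wells; inhibitors cause a drop in the FAM fluorescence signal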
S100A4 inh HTS – inhibitors of human S100A4 binding to myosin IIA peptide; inhibition, % at 10.7 µM; 0.14% of 360,000 active; S100A4/TAMRA-MyoIIA peptide fluorescence polarization; P26447;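 active = mean inhibition of at least 70% across replicates, with every replicate also reaching that level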
Target sequence (P26447 whole entry, looked up): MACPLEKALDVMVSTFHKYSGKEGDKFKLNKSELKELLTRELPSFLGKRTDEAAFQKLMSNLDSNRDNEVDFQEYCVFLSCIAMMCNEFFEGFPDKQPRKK
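Test system – S100A4 monomer (human) · Compound – single-point compound testing · Schedule – 5 min incubation before reading · Probe or stimulus – TAMRA-labelled myosin IIA heavy-chain peptide probe, 5 nM · Benchmarks – neutral control DMSO, positive control TFP · Medium – Calcium-containing HEPES buffer, pH 7.2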
MLL AF4-AF9 inh – blocks AF4 peptide binding to human AF9 | P42568 | 0.47% of 350,000 active | inhibition, % at 10 µM | AlphaScreen, biotin-AF4 peptide binding to FLAG-AF9 | AID 651704;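 active = every replicate reaching a set inhibition limit, whatever the replicate mean, cut at about 25% in these data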;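 also: 0% = plate neutral control median and 100% = total signal loss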
* = called active by the depositor; ? = inconclusive; . = no result given; + = active, no number; ! = repeats disagree.

SMILES	RAD52 anneal inh	dFosB activator	RAD54 inh	S100A4 inh HTS	MLL AF4-AF9 inh
CCOC(=O)N1CCN(Cc2ccccc2Cl)CC1	.	-2.7	-2.5	.	.
CN1CCN(C(=S)c2cn(Cc3cccc(F)c3)c3ccccc23)CC1	-23.4	-7.4	.	-21.5	10.8
COCCCNc1nc(-c2ccncc2)nc2ccccc12	.	-28.7	8.3	.	.
COc1ccc(/C=N/NC(=O)CC(=O)N/N=C/c2ccc(OC)cc2)cc1	-14.1	6.6	2.5	3.5	-0.7
O=C(C[C@H]1C[C@H]2c3cc(NC(=O)c4cccnc4)ccc3O[C@H]2[C@@H](CO)O1)NC1CCCC1	-22.7	.	.	6.0	-1.7
Cc1ccc(-c2ccc([C@H]3[C@H](CO)N4CCCCN(S(=O)(=O)c5cccc(C)c5)C[C@@H]34)cc2)cc1	50.4*	.	1.6	8.6	0.3
Cc1c(F)cccc1NC(=O)CCCCCC1NC(=O)NC1C (stereo unspecified)	-7.8	-4.2	3.2	-1.5	89.7*
CC(C)CC#Cc1ccc2c(c1)O[C@H](CN(C)Cc1cccc(F)c1)[C@H](C)CN([C@H](C)CO)S2(=O)=O	20.2	.	0.0	-2.4	0.6
CC(C)C(=O)Nc1ccc2c(c1)C(=O)N(C)[C@@H]1CC[C@H](CC(=O)NCc3ccc(F)cc3)O[C@H]1CO2	13.1	.	-12.2	-3.5	-1.9
OC[C@@H]1Nc2ccc(C#Cc3ccccc3)cc2[C@@H]2[C@H]1CCN2Cc1nccs1	59.2*	.	.	-18.7	18.3
C[C@H](NC(=O)C[C@@H]1C=C[C@H](NC(=O)C2CCC2)[C@@H](CO)O1)c1ccccc1	1.1	.	-3.2	1.4	-2.1
COc1ccc(S(=O)(=O)N(C)C[C@@H]2Oc3ccc(NC(=O)CCN4CCOCC4)cc3C(=O)N([C@@H](C)CO)C[C@H]2C)cc1	-0.9	.	8.2	-29.6	-1.8
COc1ccccc1C#Cc1ccc2c(c1)[C@H]1NCC[C@H]1[C@@H](CO)N2	54.1*	.	.	9.9	18.0
O=c1ccc2[n+]([O-])c3ccc(O)cc3oc-2c1	-293.1	39.7*	.	+	42.7*
CN(C)CCNS(=O)(=O)c1ccc(N2CCN(c3ccc(F)cc3)CC2)c([N+](=O)[O-])c1	11.9	0.9	.	-4.6	27.6*
CCCCOC(=O)Cn1c(=O)n(CC(=O)OCCCC)c2ccccc21	.	-14.9	-2.8	.	.
Cc1ccc(S(=O)(=O)Nc2ccc3c(c2)C(=O)N([C@@H](C)CO)C[C@H](C)[C@@H](CN(C)S(=O)(=O)c2cn(C)cn2)O3)cc1	-2.6	.	5.5	-4.5	1.5
C[C@H]1CN([C@@H](C)CO)C(=O)CCCn2cc(nn2)CO[C@@H]1CN(C)C(=O)Nc1ccc(N2CCCCC2)cc1	-14.5	.	-6.0	-25.3	38.3*!
Cc1ccc(-n2c(C)cc(/C=N/Nc3ccc([N+](=O)[O-])cn3)c2C)cc1	.	-2.0	-6.1	.	.
CO[C@H]1CC[C@H]2CCN(C)C(=O)[C@@H](C)[C@H](OC)CN(C)C(=O)c3cc(C#N)ccc3OC[C@@H]1O2	14.3	.	-12.7	-9.3	-6.2
C[C@@H]1CCCCO[C@@H](CN(C)C(=O)Nc2cccc3ccccc23)[C@H](C)CN([C@@H](C)CO)C(=O)c2cc(NC(=O)C3CCCCC3)ccc2O1	0.9	.	-1.2	116.7*	-3.2
CCOC(=O)N1CCN(Cc2cc(Cl)c3cccnc3c2O)CC1	-27.9	.	.	-2.0	69.9*
Cc1ccccc1S(=O)(=O)N1C[C@H](O)COC[C@@H]2O[C@@H](CC(=O)NCCc3ccccc3)CC[C@H]21	58.2*	.	-16.3	9.1	18.4
CCCNC(=O)N1CC2(CN(Cc3ccc(OC)cc3)C2)c2c(n(C)c3cc(OC)ccc23)[C@@H]1CO	.	.	.	.	33.8*
COc1cccc(-n2nnnc2SCC(=O)Nc2ccc(NC(C)=O)cc2)c1	-3.5	2.3	1.2	-2.6	-0.3
SMILES	RAD52 anneal inh	dFosB activator	RAD54 inh	S100A4 inh HTS	MLL AF4-AF9 inh
COc1ccc(C2N(c3ccc(Cl)cc3)N=C(C(C)=O)N(C)N2C(C)=O)cc1 (stereo unspecified)	-9.9	-8.9	.	3.6	27.7*
C[C@@H]1CN([C@H](C)CO)C(=O)c2cc(NC(=O)Nc3ccccc3)ccc2O[C@@H](C)CCCCO[C@@H]1CN(C)Cc1ccccc1	-4.0	.	2.8	2.8	7.0
Cc1ccc2[nH]c(O)c(N=NC(=O)CCc3ccccc3)c2c1Br	.	17.0*	6.0	.	.
CC(C)NC(=O)Nc1ccc2c(c1)C(=O)N([C@H](C)CO)C[C@@H](C)[C@@H](CN(C)C(=O)Nc1ccc(C(F)(F)F)cc1)OCCCC[C@@H](C)O2	-9.2	.	-4.9	-3.3	-1.2
Cc1ccccc1S(=O)(=O)NCC[C@H]1CC[C@H](NC(=O)C2CCC2)[C@H](CO)O1	.	.	-7.8	102.1*	1.8
N#Cc1ccc(C23OCCN2CCn2c3c3ccccc3[n+]2[O-])cc1 (stereo unspecified)	-28.6	-1.5	-2.0	3.2	47.9*
O=C(c1ccncc1)N1C[C@H]2[C@@H](c3ccccc31)[C@H](CO)N2C(=O)c1ccccc1F	1.9	.	-4.5	4.2	0.6
Cc1[nH]c(=O)[nH]c1C(=O)CCCCC(=O)O	-10.7	-1.5	-11.8	1.8	73.4*
C[C@H](CO)N1C[C@H](C)[C@H](CN(C)Cc2ccncc2)Oc2c(NC(=O)C3CC3)cccc2C1=O	0.2	.	2.7	125.6*	-5.0
O=C(C[C@H]1C=C[C@@H](NC(=O)NC2CCCCC2)[C@H](CO)O1)NCc1ccccc1	-13.9	.	0.0	9.7	-1.4
COc1ccc(Nc2nc(NCc3ccco3)nc(N/N=C/c3ccc(O)cc3)n2)cc1	-11.1	41.8*	-3.8	-7.3	11.6
Cc1cccc(NC(=O)CSc2nc(N)c(NC(=O)c3ccccc3F)c(=O)[nH]2)c1	-6.8	?	12.9	-10.9	-1.4
Cc1noc(C)c1NC(=O)Nc1cccc2c1O[C@@H](CN(C)C(=O)NC(C)C)[C@@H](C)CN([C@@H](C)CO)C2=O	-5.0	.	4.5	11.1	-2.2
COc1ccc(-n2nc(C(=O)NCC(=O)NCc3ccc(F)cc3)c3ccccc3c2=O)cc1OC	-13.5	125.8*	-7.4	-0.4	-2.4
Cc1cc(C2N=C(N)Nc3nc4ccccc4n32)c(C)n1-c1ccccc1Cl (stereo unspecified)	.	75.6*	9.9	.	.
COc1ccc(CNC(=O)c2cc(=O)c3cc(C)ccc3o2)cc1	-8.6	17.4*	4.2	-1.6	0.4

Assay outcomes deposited in PubChem by Broad Institute.
